The text below walks through data of paper PMC5159300 (Cell chemical biology, 2016).

pIC50: −log10 of the molar value. ≈ marks a conversion by molar mass, not a printed value. Like-named read-outs stand apart in the source and are kept apart here.

In data set [1] the target is T1, human cytochrome bc1 (Homo sapiens, UniProt P00156). Particulars: human IC50 versus C. albicans homolog IC50.
Data set [2] can be described thus: Solubility limit. It is filed as physicochemical.
For data set [3], the target named is cytochrome bc1 (Saccharomyces cerevisiae, UniProt P00163). Briefly: Cytochrome bc1 enzymatic activity in purified yeast mitochondria. The settings on record: read-out: IC50 cytochrome bc1 inhibition; S. cerevisiae mitochondria, wild type. Format: biochemical.
Data set [4] has as its system C. albicans (SC5314). Briefly: C. albicans growth in media with glucose or glycerol as carbon source. Format: cell-based, Candida albicans. The method in brief: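 Growth compared in synthetic medium of yeast nitrogen base with complete amino acid supplement, containing either 2% glucose or 2% glycerol as carbon source. Data pooled from two independent experiments.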

Data set [5] is described as follows: Mouse liver microsome stability. It is filed as in vitro ADME. The settings on record: 15 minute incubation at 37 C.
The subject of data set [6] is S. cerevisiae (BY4741). It is filed as cell-based.
The target in data set [7] is cytochrome bc1 (Candida albicans, UniProt P0C8L0). Briefly: Cytochrome bc1 enzymatic activity in purified C. albicans mitochondria. It is filed as biochemical. Particulars: for Extent of inhibition of C. albicans cytochrome bc1 activity: maximal effect.
Data set [8] in a line: Plasma stability. It is filed as in vitro ADME, human.
In data set [9] the test system is C. albicans CaCi-2. Format: cell-based, Candida albicans. The settings on record: in the presence of fluconazole; SAR statement.
Data set [10] deals with C. albicans CaCi-2 and rip1Δ/Δ. Briefly: Mouse systemic infection. Particulars: low inoculum of CaCi-2 or rip1Δ/Δ; fluconazole 24 mg/kg IP for 3 days. It is filed as in vivo, Balb/C mice.
For data set [11], the system named is C. albicans SC5314. Briefly: Clonogenic survival in liquid culture. Format: cell-based, Candida albicans. Particulars: for Effect on growth and viability as single agent: 32 mg/L fluconazole alone or 10 μM Inz-5 alone.
For data set [12], the system named is C. albicans wild-type (SC5314). The data set can be described thus: Emergence of fluconazole-resistant colonies on agar plates. Format: cell-based, Candida albicans.
Data set [13] concerns HepG2 cells. The data set can be described thus: Mammalian cell respiration toxicity. The settings on record: Homo sapiens, HepG2, read-out: IC50 toxicity to respiring HepG2 cells. It is filed as cell-based. The method in brief:
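HepG2 cells were passaged in high-glucose DMEM, washed and resuspended in glucose-free DMEM with 10 mM galactose to force respiration, then seeded at 10,000 cells/well. After 72 hr with test compound, cellular ATP was measured by luminescent assay (reagent at 1:5 dilution) as a proxy for growth. IC50 was averaged from at least 2 independent experiments.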

Data set [14] has as its system malarial cytochrome B. Particulars: ref Hughes et al., 1998; cited from earlier work.
In data set [15] the target is T1, human cytochrome bc1. The data set can be described thus: biochemical.
Data set [16] concerns Rhizopus oryzae. The data set can be described thus: Single-agent growth inhibition of Rhizopus oryzae. Format: cell-based. The settings on record: enhanced under respiratory growth conditions.
The subject of data set [17] is Scedosporium prolificans. The data set can be described thus: Single-agent growth inhibition of Scedosporium prolificans. It is filed as cell-based. The settings on record: enhanced under respiratory growth conditions.
Data set [18] has as its system C. albicans SC5314. Briefly: Diffusion halo assay on agar plates with various carbon sources. Particulars: 10 μg disc. Format: cell-based, Candida albicans. The method in brief: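 SC5314 cells were spread on agar plates with different carbon sources. These included 80% fetal bovine serum as nutrient source (~0.1-0.2% glucose), high (2%) glucose, galactose and non-fermentable sources. A filter disc carried 10 μg test compound in DMSO or DMSO alone. The zone of growth inhibition was scored.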

Data set [19] relates to C. albicans. The data set can be described thus: Co-culture of C. albicans with mouse bone-marrow-derived macrophages. It is filed as cell-based, Candida albicans. The settings on record: 5 μM.
The test system of data set [20] is Aspgerillus terreus. The data set can be described thus: Single-agent growth inhibition of Aspgerillus terreus. Particulars: enhanced under respiratory growth conditions. It is filed as cell-based.
Setting [21] is: media containing glycerol as the sole carbon source.

Chain of cytochrome bc1 (Candida albicans, UniProt P0C8L0) (P0C8L0 whole entry): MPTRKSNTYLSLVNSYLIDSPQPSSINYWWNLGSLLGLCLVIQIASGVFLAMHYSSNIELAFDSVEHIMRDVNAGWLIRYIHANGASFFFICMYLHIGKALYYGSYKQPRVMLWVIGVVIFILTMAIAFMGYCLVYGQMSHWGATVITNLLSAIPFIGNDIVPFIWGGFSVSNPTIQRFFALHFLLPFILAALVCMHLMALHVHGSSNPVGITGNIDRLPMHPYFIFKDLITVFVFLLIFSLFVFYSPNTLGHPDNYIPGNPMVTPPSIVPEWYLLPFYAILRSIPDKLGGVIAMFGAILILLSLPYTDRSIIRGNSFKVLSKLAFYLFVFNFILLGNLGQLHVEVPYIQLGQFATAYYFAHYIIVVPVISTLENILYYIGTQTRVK

With `COC(=O)Cn1nc(-c2ccccc2)c2ccccc21` [Inz-1], the “Fold higher IC50 for human than for C. albicans cytochrome bc1” value in data set [1] was 5.6 fold. The compound further gave a Solubility limit in data set [2] of 32 µM (≈ 8.52 µg/mL). The negative-log IC50 (pIC50) in data set [3] is 5.60. Besides, the “Growth inhibition” value in [4] (glucose media) was “only mildly slowing growth”; in data set [4] (setting [21]) it was “potently inhibited growth”; in [6] (glucose media), “only mildly slowing growth”; in [6] (setting [21]), “potently inhibited growth”. Besides, in data set [5], the “Compound remaining in mouse liver microsomes” value is less than 1%. For the same compound, the “Resistance conferred by L275S mutation” value in [6] (cytochrome B L275S mutant) was “confer resistance”. In data set [6] (cytochrome B P270L mutant), the “Resistance conferred by P270L mutation” value is given as “confer resistance”. The “Resistance conferred by G143A mutation” value in data set [6] (yeast cytochrome B G143A mutant, respiratory growth) is “strong resistance”. Also, in data set [7], the “Extent of inhibition of C. albicans cytochrome bc1 activity” value is given as “significant residual activity”. For the same compound, the “Plasma stability” value in data set [8] (incubation of 1 hour at 37 C in human plasma) is given as “fully degraded”.

As for `c1ccc(-c2nn(Cc3cnccn3)c3ccccc23)cc1` [Inz-37], the “Activity against Candida proliferation” value in data set [9] is on record as “retained activity”.

`COC(=O)Cn1nc(-c2ccccc2)c2cccc(C)c21` [Inz-3]: the “Activity against Candida proliferation” value in data set [9] was “beneficial to both the activity and the selectivity”.

For the compound `COC(=O)Cn1nc(-c2cc(C(F)(F)F)ccc2F)c2ccccc21` [Inz-2], in data set [7] (compared with Inz-1), the “Potency against the fungal enzyme” value is “significant enhancement of potency”.

For `OC(Cn1cncn1)(Cn1cncn1)c1ccc(F)cc1F` [fluconazole, reference compound], the “Brain fungal burden” value in data set [10] was “eliminated brain colonization”. Besides, in data set [11], the “Effect on growth and viability as single agent” value was “slowed growth of the wild-type strain but did not cause a decrease in viability”. The “Rate of emergence of resistant colonies” value in [12] (64 mg/L fluconazole alone) is given as ~ 0.5%.

Turning to `O=C1C(O)=C([C@H]2CC[C@H](c3ccc(Cl)cc3)CC2)C(=O)c2ccccc21` [atovaquone], the pIC50 is 4.90 in [13] and 5.74 in data set [15]. Moreover, in [14], the “Potency against the malarial cytochrome B” value is given as “low nanomolar potency”.

As for `Cc1cccc2c(-c3cc(C(F)(F)F)ccc3F)nn(Cc3nnn(C)n3)c12` [Inz-5], the “Growth inhibition as a single agent” value in [16], in data set [17] and in data set [20] was “promising growth inhibition” in each case. Further, the “Activity against Candida proliferation” value in [9] was “sub-micromolar activity”. Besides, the “Compound remaining in mouse liver microsomes” value in data set [5] amounted to 19.5%. The “Growth inhibition in halo assay” value in data set [18] (80% fetal bovine serum as the nutrient source) is “slight growth inhibition”; in [18] (amino acids, lactate, or acetate as the carbon source) it was “potent and profound growth inhibition”; in data set [18] (galactose) it was “moderate growth inhibition”; in [18] (high glucose), “very little growth inhibition”. Further, the “Fungal growth in the presence of macrophages” value in data set [19] (14-hour co-culture) is listed as “sharply curtailed fungal growth”. The “Escape of C. albicans from macrophages” value in [19] (2 hours) is given as “remained trapped in the phagosome”. The “Extent of inhibition of C. albicans cytochrome bc1 activity” value in [7] is recorded as “complete inhibition”. In addition, the “Reduction of the number of viable colonies” value in [11] (10 μM Inz-5 in combination with 32 mg/L fluconazole) is 97%. In [11], the “Effect on growth and viability as single agent” value is on record as “partially slowed growth”. Moreover, the “Effect on colonies” value in data set [12] (10 μM Inz-5 alone) is “reduced colony size, but no reduction in the total number of colonies”. Also, the “Effect on emergence of resistant colonies” value in data set [12] (10 μM Inz-5 in combination with 64 mg/L fluconazole) is reported as “completely abrogated the emergence of resistant colonies”. Besides, the “Plasma stability” value in [8] (3 hours of incubation in human serum) is given as “fully recovered”.

With `Cn1nnc(Cn2nc(-c3ccccc3)c3ccccc32)n1` [Inz-34], the “Activity against Candida proliferation” value in data set [9] is recorded as “retained activity”.
